How the values were obtained:
Trypanosoma cruzi [1] = assay: Trypanocidal activity against epimastigote stage of Trypanosoma cruzi assessed as cell viability after 24 hrs by MTT assay
Vero = assay: Cytotoxicity against african green monkey Vero cells by MTT assay; format: cell-based; settings: Chlorocebus sabaeus
Procedure, shortened: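 Vero cells in RPMI 1640 without phenol red, with compound added from DMSO (final below 0.25% v/v). Read by MTT (5 mg/mL) plus 0.22 mg/mL phenazine methosulfate for 4 h at 37 °C, formazan dissolved in 10% SDS/0.01 M HCl overnight, OD at 570 nm. IC50 from four-parameter nonlinear fit; at least three experiments, triplicate cultures.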

MDA-MB-231 = assay: Antiproliferative activity against human MDA-MB-231 cells after 72 hrs; format: functional, cell-based; settings: MDA-MB-231, 72 h
Procedure, shortened: (§1)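 Cells grown in DMEM with 10% FCS, penicillin/streptomycin and 1 mM glutamine. Seeded at 3 × 10³ cells/well and allowed to attach for 24 h at 37 °C in 5% CO₂. Exposed continuously for 72 h to four serial dilutions (12.5 to 100 µM), in triplicate; final DMSO 0.1%, DMSO-only controls. Read by sulforhodamine B after TCA fixation, with doxorubicin as reference.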

MCF7 [2] = assay: Antiproliferative activity against human MCF7 cells after 72 hrs; format: functional, cell-based; settings: MCF7, 72 h
Procedure, shortened: as §1

[3] = Antiproliferative activity against human dermal fibroblast cells after 72 hrs; format: cell-based
Procedure, shortened: as §1

[4] = Antiproliferative activity against human PC3 cells after 72 hrs; format: functional, cell-based; settings: PC-3, 72 h
Procedure, shortened: as §1

MCF7 [5] = assay: Selectivity index, ratio of IC50 for human dermal fibroblast cells to IC50 for human MCF7 cells; format: functional
Procedure, shortened: (§2)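 Selectivity index calculated as IC50 in non-tumoral dermal human fibroblasts divided by IC50 in the cancer line. Both IC50s come from a 72 h sulforhodamine B growth assay with four dilutions (12.5–100 µM) in triplicate.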

Fibroblast [6] = assay: Selectivity index, ratio of IC50 for human dermal fibroblast cells to IC50 for human PC3 cells; format: functional
Procedure, shortened: as §2

Trypanosoma cruzi [7] = assay: Trypanocidal activity against trypomastigote form of Trypanosoma cruzi infected in african green monkey Vero cells assessed as cell viability after 5 to 7 days by MTT assay; format: functional
[8] = Selectivity index, ratio of CC50 for african green monkey Vero cells to IC50 for epimastigote stage of Trypanosoma cruzi; format: functional
Procedure, shortened: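 Selectivity index taken as Vero IC50 divided by epimastigote IC50. Both values are from MTT viability assays, with Vero cells read at 37 °C and epimastigotes at 28 °C.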

Fibroblast [9] = assay: Selectivity index, ratio of IC50 for human dermal fibroblast cells to IC50 for human MDA-MB-231 cells; format: functional
Procedure, shortened: as §2

SMILES | IC50 (Trypanosoma cruzi [1]) [µM] | IC50 (Vero) [µM] | IC50 (MDA-MB-231) [µM] | IC50 (MCF7 [2]) [µM] | IC50 [3] [µM] | IC50 [4] [µM] | Selectivity Index (MCF7 [5]) | Selectivity Index (Fibroblast [6]) | inhibition (INH) (Trypanosoma cruzi [7]) [%] | Selectivity Index [8] | Selectivity Index (Fibroblast [9])
O=C1C=C(Nc2ccc(O)cc2)C(=O)c2ccccc21 | > 25 | > 25 | – | – | – | – | – | – | – | – | –
COc1ccc(NC2=CC(=O)c3ccccc3C2=O)cc1 | > 25 | > 25 | > 100 | > 100 | 65.4 | 35.4 | – | – | – | – | –
COc1ccc(OC)c(NC2=CC(=O)c3ccccc3C2=O)c1 | 23.3 | > 50 | 87.5 | 0.21 | > 100 | 1.03 | >480 | >97 | – | – | –
COc1ccc(OC)c(NC2=C(Cl)C(=O)c3ccccc3C2=O)c1 | > 100 | > 100 | – | – | – | – | – | – | – | – | –
O=C1C=C(Nc2ccc3ccccc3c2)C(=O)c2ccccc21 | 9.02 | 6.97 | – | – | – | – | – | – | 86.02 | 0.77 | –
O=C1C(O)=C(c2ccccc2[N+](=O)[O-])C(=O)c2ccccc21 | > 100 | > 100 | – | – | – | – | – | – | – | – | –
COc1ccccc1NC1=CC(=O)c2ccccc2C1=O | 3.49 | > 25 | > 100 | > 100 | > 100 | > 100 | – | – | 18.78 | – | –
COc1cccc(NC2=CC(=O)c3ccccc3C2=O)c1 | > 25 | > 25 | > 100 | > 100 | > 100 | > 100 | – | – | – | – | –
COc1ccc(NC2=CC(=O)c3ccccc3C2=O)cc1OC | 25 | > 25 | 10.2 | 22.2 | > 100 | 10.4 | – | – | – | – | –
COc1ccc(NC2=CC(=O)c3ccccc3C2=O)c(OC)c1 | > 25 | > 25 | > 100 | > 100 | > 100 | 60 | – | – | – | – | –
CCCCCCOc1ccc(NC2=CC(=O)c3ccccc3C2=O)cc1 | 1.72 | 27 | > 100 | > 100 | > 100 | 27.9 | – | – | 69.63 | 16 | –
Cc1ccc(NC2=CC(=O)c3ccccc3C2=O)c(C)c1 | > 25 | > 25 | – | – | – | – | – | – | – | – | –
CCCCCCOc1ccc(NC2=C(Cl)C(=O)c3ccccc3C2=O)cc1 | 6.04 | 196 | > 100 | > 100 | > 100 | > 100 | – | – | 46.3 | 32 | –
O=C1C=C(Nc2cccc3ccccc23)C(=O)c2ccccc21 | 15.9 | > 25 | – | – | – | – | – | – | 59.67 | – | –
COc1cccc2c3c([nH]c12)C(=O)c1ccccc1C3=O | 20.9 | 21.7 | > 100 | > 100 | > 100 | > 100 | – | – | 12.21 | 0.95 | –
COc1ccc2c3c([nH]c2c1)C(=O)c1ccccc1C3=O | > 25 | > 25 | – | – | – | – | – | – | – | – | –

SMILES | IC50 (Trypanosoma cruzi [1]) [µM] | IC50 (Vero) [µM] | IC50 (MDA-MB-231) [µM] | IC50 (MCF7 [2]) [µM] | IC50 [3] [µM] | IC50 [4] [µM] | Selectivity Index (MCF7 [5]) | Selectivity Index (Fibroblast [6]) | inhibition (INH) (Trypanosoma cruzi [7]) [%] | Selectivity Index [8] | Selectivity Index (Fibroblast [9])
COc1ccc2[nH]c3c(c2c1)C(=O)c1ccccc1C3=O | > 50 | > 50 | > 100 | > 100 | > 100 | > 100 | – | – | – | – | –
COc1ccc(OC)c2c3c([nH]c12)C(=O)c1ccccc1C3=O | > 100 | > 100 | – | – | – | – | – | – | – | – | –
CCCCCCOc1ccc2[nH]c3c(c2c1)C(=O)c1ccccc1C3=O | > 100 | > 100 | – | – | – | – | – | – | – | – | –
COc1cc2c(cc1OC)C(=O)c1c([nH]c3cc(OC)c(OC)cc13)C2=O | > 100 | > 100 | – | – | – | – | – | – | – | – | –
COc1ccc2c(c1)c1c(n2C)C(=O)c2ccccc2C1=O | > 25 | > 25 | > 100 | > 100 | > 100 | > 100 | – | – | – | – | –
COc1cc2c3c(n(C)c2cc1OC)C(=O)c1ccccc1C3=O | > 100 | > 100 | > 100 | > 100 | > 100 | > 100 | – | – | – | – | –
COc1ccc(OC)c(NC2=CC(=O)c3ncccc3C2=O)c1 | 2.45 | 15.4 | 8.8 | 0.12 | 22.5 | 0.53 | 188 | 42 | 32.62 | 6.3 | –
O=C1C(Cl)=C(Nc2cccnc2)C(=O)c2ccccc21 | > 100 | > 100 | – | – | – | – | – | – | – | – | –
Cc1cnc2c(c1)C(=O)C=C(Nc1ccccc1)C2=O | 5.79 | 16.2 | – | – | – | – | – | – | 58.2 | 2.7 | –
COc1ccc(OC)c(NC2=CC(=O)C3=C(OC(C)(C)C3)C2=O)c1 | 12.3 | 15.5 | – | – | – | – | – | – | 7.5 | 1.3 | –
Cn1ncc2c1C(=O)C1=C(CC(C)(C)O1)C2=O | 2.53 | 13.4 | – | – | – | – | – | – | 38.57 | 5.3 | –
COc1cc2c(cc1OC)C(=O)C(c1cc(OC)c(OC)cc1[N+](=O)[O-])=C(O)C2=O | > 100 | > 100 | – | – | – | – | – | – | – | – | –
O=C1C=C(Nc2ccccc2)C(=O)c2ccccc21 | > 25 | > 10 | – | – | – | – | – | – | – | – | –
O=C1c2ccccc2C(=O)c2c1[nH]c1ccccc21 [BENZOCARBAZOLEDIONE] | > 10 | > 10 | – | – | – | – | – | – | – | – | –
COc1cccc2c1C(=O)c1c(O)c3c(c(O)c1C2=O)C[C@@](O)(C(=O)CO)C[C@@H]3O[C@H]1C[C@H](N)[C@H](O)[C@H](C)O1 [DOXORUBICIN] | – | – | 0.31 | 0.32 | 7.86 | 0.54 | 25 | 15 | – | – | 25
CC1CS(=O)(=O)CCN1/N=C/c1ccc([N+](=O)[O-])o1 (stereo not given) [NIFURTIMOX] | 21.1 | 411 | – | – | – | – | – | – | 42.62 | 20 | –
